Data taken from the RNAGym collection of RNA variant scans (doi:10.1002/anie.201605470).

B1: Osa-1-4 twister ribozyme (parent)
chain: CCGCCUAACACUGCCAAUGCCGGUCCCAAGCCCGGAUAAAAGUGGAGGGGGCGG

Variants of: B1
Assay: self-cleavage, relative activity (ratio to wild type); higher = more cleavage; co-transcriptional
Summary of the method: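 In vitro transcription at 37 °C for 2 h allowed the twister ribozyme to cleave itself as it was made. Its 54-nucleotide Oryza sativa template had been synthesised with 97 % wild-type base and 1 % of each other base at the 48 positions downstream of the cleavage site. A template-switching oligonucleotide was used for reverse transcription, followed by PCR amplification and deep sequencing. Whether reads carried upstream sequence set the cleavage status, and relative activity is the fraction cleaved normalised to wild type.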
Work on G19U U18C yielded a self-cleavage of 0.36. For C20U C52U, the self-cleavage was 0.96. With C20U C52A the self-cleavage was 0.9. In the case of C20U C52G, the self-cleavage is reported as 0.89. In the case of C20A G53U, the self-cleavage is reported as 0.42. Work on C20A G53A yielded a self-cleavage of 0.67. C20A G53C showed a self-cleavage of 0.1. C20U C26A gave a self-cleavage of 0.08. C20U C26G gave a self-cleavage of 0.24. With C20U C26U the self-cleavage was 0.92. For C20A U43G, the self-cleavage was 0.71. With C20A U43C the self-cleavage was 0.58. With C20A U43A the self-cleavage was 0.77. In the case of G19U U24A, the self-cleavage is reported as 0.05. G19U U24C gave a self-cleavage of 0.07. G19U U24G showed a self-cleavage of 0.07. With G19U G50U the self-cleavage was 0.21. For G19U G50A, the self-cleavage was 0.59. With G19U G50C the self-cleavage was 0.1. With C20G C33A the self-cleavage was 0.04. Work on C20G C33U yielded a self-cleavage of 0.05. Variant C20G C33G has a self-cleavage of 0.05. For C20A C21U, the self-cleavage was 0.86. C20A C21A gave a self-cleavage of 0.78. For C20A C21G, the self-cleavage was 0.12. C20A G49A gave a self-cleavage of 0.2. C20A G49U gave a self-cleavage of 0.16. C20A G49C showed a self-cleavage of 0.06. Work on G19U G47C yielded a self-cleavage of 0.04. G19U G47U gave a self-cleavage of 0.04. Work on G19U G47A yielded a self-cleavage of 0.04. Variant C20A G42C has a self-cleavage of 0.17. With C20A G42U the self-cleavage was 0.07. In the case of C20A G42A, the self-cleavage is reported as 0.59. Work on C20U C33A yielded a self-cleavage of 0.11. Variant C20U C33G has a self-cleavage of 0.07. For C20U C33U, the self-cleavage was 0.77. C20U C32U showed a self-cleavage of 0.15. Variant C20U C32A has a self-cleavage of 0.08. With C20U C32G the self-cleavage was 0.13. G19U G35C showed a self-cleavage of 0.6. With G19U G35A the self-cleavage was 0.21. Variant G19U G35U has a self-cleavage of 0.76. Work on C20G U43G yielded a self-cleavage of 0.09. Variant C20G U43C has a self-cleavage of 0.07. For C20G U43A, the self-cleavage was 0.07. C20U G19A gave a self-cleavage of 0.9. In the case of C20U G19U, the self-cleavage is reported as 0.65. C20U G19C gave a self-cleavage of 0.18. Work on C20U C25U yielded a self-cleavage of 0.9. C20U C25G showed a self-cleavage of 0.15. Variant C20U C25A has a self-cleavage of 0.17. Work on C20A G35A yielded a self-cleavage of 0.88. C20A G35U showed a self-cleavage of 0.94. C20A G35C showed a self-cleavage of 0.9. C20G G48A gave a self-cleavage of 0.03. Variant C20G G48C has a self-cleavage of 0.04. Work on C20G G48U yielded a self-cleavage of 0.03. In the case of C20U G23C, the self-cleavage is reported as 0.05. C20U G23U gave a self-cleavage of 0.13. C20U G23A showed a self-cleavage of 0.27. With C20G U37A the self-cleavage was 0.2. For C20G U37G, the self-cleavage was 0.19. Variant C20G U37C has a self-cleavage of 0.19. In the case of G19C G51C, the self-cleavage is reported as 0.03. For G19C G51U, the self-cleavage was 0.04. G19C G51A showed a self-cleavage of 0.08. For G19C G50U, the self-cleavage was 0.07. With G19C G50A the self-cleavage was 0.24. With G19C G50C the self-cleavage was 0.06. C20A G54C gave a self-cleavage of 0.78. C20A G54U showed a self-cleavage of 0.76. Variant C20A G54A has a self-cleavage of 0.75. For C20A C26G, the self-cleavage was 0.08. C20A C26A gave a self-cleavage of 0.08. C20A C26U showed a self-cleavage of 0.87. For C20A G34U, the self-cleavage was 0.64. Variant C20A G34C has a self-cleavage of 0.26. For C20A G34A, the self-cleavage was 0.84. C20U G22C gave a self-cleavage of 0.06. C20U G22A showed a self-cleavage of 0.6. Work on C20U G22U yielded a self-cleavage of 0.5. Variant C20A G44U has a self-cleavage of 0.78. C20A G44A showed a self-cleavage of 0.75. For C20A G44C, the self-cleavage was 0.76. G19C U37C showed a self-cleavage of 0.64. With G19C U37A the self-cleavage was 0.46. G19C U37G gave a self-cleavage of 0.24. Work on G19U U43A yielded a self-cleavage of 0.11. Variant G19U U43G has a self-cleavage of 0.09. G19U U43C showed a self-cleavage of 0.07. Work on C20G G23U yielded a self-cleavage of 0.04. Work on C20G G23C yielded a self-cleavage of 0.04. For C20G G23A, the self-cleavage was 0.06. Variant C20G U12A has a self-cleavage of 0.09. Work on C20G U12C yielded a self-cleavage of 0.07. In the case of C20G U12G, the self-cleavage is reported as 0.04. Variant C20G C32A has a self-cleavage of 0.03. C20G C32G gave a self-cleavage of 0.06. Work on C20G C32U yielded a self-cleavage of 0.03. C20A G50A showed a self-cleavage of 0.8. In the case of C20A G50U, the self-cleavage is reported as 0.82. Work on C20A G50C yielded a self-cleavage of 0.78. With G19U the self-cleavage was 0.57. For C20A C52A, the self-cleavage was 0.8. C20A C52U gave a self-cleavage of 0.82. C20A C52G showed a self-cleavage of 0.79. Variant C20G G19A has a self-cleavage of 0.41. In the case of C20G G19C, the self-cleavage is reported as 0.17. Variant C20G G19U has a self-cleavage of 0.37. C20G G30C showed a self-cleavage of 0.03. With C20G G30U the self-cleavage was 0.02. Variant C20G G30A has a self-cleavage of 0.03. In the case of C20A G48C, the self-cleavage is reported as 0.07. With C20A G48U the self-cleavage was 0.09. Work on C20A G48A yielded a self-cleavage of 0.09. Variant C20G G50A has a self-cleavage of 0.23. Variant C20G G50U has a self-cleavage of 0.09. With C20G G50C the self-cleavage was 0.06. C20A G19A gave a self-cleavage of 0.86. C20A G19U showed a self-cleavage of 0.78. For C20A G19C, the self-cleavage was 0.31. In the case of G19U G48C, the self-cleavage is reported as 0.03. G19U G48U gave a self-cleavage of 0.04. For G19U G48A, the self-cleavage was 0.04. For C20G G51U, the self-cleavage was 0.06. Work on C20G G51A yielded a self-cleavage of 0.09. C20G G51C showed a self-cleavage of 0.03. Variant G19C U43G has a self-cleavage of 0.07. Variant G19C U43C has a self-cleavage of 0.05. G19C U43A showed a self-cleavage of 0.07. C20A G23U showed a self-cleavage of 0.1. Variant C20A G23A has a self-cleavage of 0.18. Variant C20A G23C has a self-cleavage of 0.03. Work on G19U G30A yielded a self-cleavage of 0.05. With G19U G30C the self-cleavage was 0.05. G19U G30U showed a self-cleavage of 0.04. Variant C20A U24G has a self-cleavage of 0.06. C20A U24C showed a self-cleavage of 0.17. In the case of C20A U24A, the self-cleavage is reported as 0.37. Work on C20G G49U yielded a self-cleavage of 0.04. Variant C20G G49C has a self-cleavage of 0.03. With C20G G49A the self-cleavage was 0.05. C20G C25A gave a self-cleavage of 0.06. For C20G C25U, the self-cleavage was 0.21. C20G C25G gave a self-cleavage of 0.06. Work on G19U G53C yielded a self-cleavage of 0.06. With G19U G53U the self-cleavage was 0.09. G19U G53A showed a self-cleavage of 0.1. C20G C21U gave a self-cleavage of 0.29. C20G C21A showed a self-cleavage of 0.46. In the case of C20G C21G, the self-cleavage is reported as 0.24. Work on C20G C9G yielded a self-cleavage of 0.1. Variant C20G C9U has a self-cleavage of 0.05. For C20G C9A, the self-cleavage was 0.05. Variant C20G G47U has a self-cleavage of 0.03. Variant C20G G47A has a self-cleavage of 0.05. Work on C20G G47C yielded a self-cleavage of 0.04. For G19U U37A, the self-cleavage was 0.15. With G19U U37G the self-cleavage was 0.53. G19U U37C showed a self-cleavage of 0.84. Work on C20G C27U yielded a self-cleavage of 0.05. Variant C20G C27G has a self-cleavage of 0.05. Work on C20G C27A yielded a self-cleavage of 0.04. Variant C20U C27A has a self-cleavage of 0.23. For C20U C27G, the self-cleavage was 0.08. C20U C27U gave a self-cleavage of 0.26.
